ChEMBL document CHEMBL1135968, “The effect of a phosphodiester linking group on albumin binding, blood half-life, and relaxivity of intravascular diethylenetriaminepentaacetato aquo gadolinium(III) MRI contrast agents” (J Med Chem, 2002)

Experiments:
[1] = Area under plasma 1/T1 versus time curve, 0-30 min; type: ADME, cell-free; parameters: concentration or dose not given beside the values
Procedure, shortened: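 Male Sprague-Dawley rats (150-250 g, n = 2-5, unanesthetized) were given 0.1 mmol/kg 153Gd chelate i.v. by tail vein catheter. Plasma water T1 was measured on a Minispec in triplicate, and plasma Δ1/T1 was followed over time. AUC 0-30 min was calculated per animal by the trapezoidal rule. Values are mean ± 1 SD.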

[2] = molecular target: T1, Albumin (Homo sapiens, UniProt P02768); experiment: Observed relaxivity bound to human serum albumin (4.5%)
T1 sequence (P02768 whole entry): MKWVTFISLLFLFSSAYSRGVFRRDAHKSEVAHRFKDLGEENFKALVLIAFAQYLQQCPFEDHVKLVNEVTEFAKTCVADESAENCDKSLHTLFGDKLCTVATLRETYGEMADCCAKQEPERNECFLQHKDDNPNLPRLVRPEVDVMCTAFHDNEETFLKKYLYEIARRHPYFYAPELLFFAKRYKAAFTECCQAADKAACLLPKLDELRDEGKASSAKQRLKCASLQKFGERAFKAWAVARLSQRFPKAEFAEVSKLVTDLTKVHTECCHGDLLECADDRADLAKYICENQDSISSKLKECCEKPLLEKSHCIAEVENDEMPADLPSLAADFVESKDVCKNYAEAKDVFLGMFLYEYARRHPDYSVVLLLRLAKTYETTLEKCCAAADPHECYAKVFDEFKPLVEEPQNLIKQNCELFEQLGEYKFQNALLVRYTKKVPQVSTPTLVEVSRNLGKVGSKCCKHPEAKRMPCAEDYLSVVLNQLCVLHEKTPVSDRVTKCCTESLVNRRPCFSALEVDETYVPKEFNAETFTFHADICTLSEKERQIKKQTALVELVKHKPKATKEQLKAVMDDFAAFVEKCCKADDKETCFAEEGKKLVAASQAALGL
Procedure, shortened: (§1)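 T1 was read at 20 MHz (0.47 T) and 37 °C, in triplicate, with recycle delay 5× T1. Five sequential additions of 1–10 mM chelate were titrated into PBS (10 mM phosphate, 150 mM NaCl, pH 7.4) or into 4.5% HSA (fraction V) in PBS. r1 was taken from the titration.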

[3] = species on record: Rattus norvegicus; experiment: Volume of distribution, steady state in rat; type: ADME, organism-based; conditions: in vivo
Procedure, shortened: (§2)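 Unanesthetized male Sprague-Dawley rats (150-250 g, n = 2-5) received 153Gd-labeled chelate via tail vein catheter at 0.1 mmol/kg. Plasma was separated from heparinized blood and Gd was measured by ICP. Concentration-time data were fitted biexponentially. Elimination half-life = 0.693/β and Vd = dose/B. AUC 0-30 min was computed per animal by the trapezoidal rule. Values are mean ± 1 SD.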

[4] = Area under concentration versus time curve, 0-30 min; type: ADME; parameters: time < 0.5 hr; conditions: 0.5 h; procedure, shortened: as §2
[5] = Relaxivity, measured in phosphate buffer saline (PBS); type: ADME; procedure, shortened: as §1
[6] = species on record: Rattus norvegicus; experiment: Elimination of half-life in rat; type: ADME, organism-based; conditions: in vivo; procedure, shortened: as §2
[7] = species on record: Rattus norvegicus; experiment: Percent of biliary excretion measured in 24 hr in rat; type: ADME, organism-based, Bile; conditions: in vivo
Procedure, shortened: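 Rats were dosed i.v. at 0.1 mmol/kg with 153Gd-labeled chelate (male Sprague-Dawley, 150-250 g) and housed in metabolic cages to collect urine and feces. They were sacrificed at 24 h. Tissues and excreta were gamma counted, and % injected dose = sample CPM / injected CPM × 100.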

[8] = molecular target: T1, Albumin; experiment: Percentage of compound (0.1 mM) bound to human serum albumin (4.5%); conditions: 100 µM
Procedure, shortened: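 Ultrafiltration, in duplicate. 153Gd-labeled chelate was added to 4.5% HSA to 0.1 mM total Gd. An aliquot was counted, and 400 μL was centrifuged through a 5000 NMWL filter at room temperature (22 ± 1 °C). The unbound fraction came from filtrate counts.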

Row | AUC 1/T1 [1] [s-1 min] | Observed relaxivity [2] [mM⁻¹ s⁻¹] | Vdss [3] [L/kg] | AUC conc [4] [mM·min] | Relaxivity [5] [mM⁻¹ s⁻¹] | T1/2 beta [6] [min] | Excretion [7] [%] | Bound [8] [%] | Substance
1 | 40.1 | 16.3 | 0.44 | 2.58 | 5.5 | 6.8 | 64.3 | 30 | Bis-[N-methyl-D-glucamine]-{(2-((2-naphthyl)methyl)-diethylenetriaminepentaacetato)(aquo)-gadolinium (III)}
2 | 285 | 42 | 0.24 | 9.35 | 6.6 | 23.1 | 15.8 | 88 | Trisodium-{(2-(R)-[(4,4-diphenylcyclohexyl)phosphonooxymethyl]diethylenetriaminepentaacetato)(aquo)-gadolinium (III)}
3 | 46.4 | 4.6 | 0.28 | 6.21 | 4.6 | 15.4 | 6.3 | 0 | DIETHYLENETRIAMINEPENTAACETATO AQUO GADOLINIUM (III)
4 | 150 |  | 0.31 | 5.96 | 6.1 | 14.3 | 17.7 | 54 | Tris-[N-methyl-D-glucamine]-{(2-(R)-[octylphosphonooxymethyl]diethylenetriaminepentaacetato)(aquo)-gadolinium (III)}
5 | 94.2 | 19.5 | 0.32 | 5.57 | 6 | 14.3 | 17 | 40 | Tris-[N-methyl-D-glucamine]-{(2-(R)-[(2-(1-naphthyl)-ethyl)phosphonooxymethyl]diethylenetriaminepentaacetato)(aquo)-gadolinium (III)}
6 | 69.7 | 20.7 | 0.62 | 3.06 | 5.9 | 6.2 | 66.9 | 44 | Bis-[N-methyl-D-glucamine]-{(2-(octyldiethylenetriamine)diethylenetriaminepentaacetato)(aquo)-gadolinium (III)}
